The results in this text go back to ChEMBL document CHEMBL1152956, “Synthesis and cytotoxic activity of 5,6-heteroaromatically annulated pyridine-2,4-diamines” (Bioorg Med Chem, 2009).

In test [1] the test system is DAN-G. Kind of test: Growth inhibition of human DAN-G cells at 20 uM after 96 hrs by crystal violet staining. Type of test: functional. The conditions noted are these: read-out: GI. The method in brief:
(§1)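 This was a single-concentration screen. Actively dividing cells had 96 h continuous exposure to compound diluted 1000-fold from a DMSO solution into medium. Cells were fixed with glutaraldehyde and stained with crystal violet. Bound dye was redissolved in 70% ethanol and read at OD 570 nm. Growth inhibition was expressed against untreated controls.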

The test system of test [2] is 5637. Nature of the test: Cytotoxicity against human 5637 cells after 96 hrs by crystal violet staining. The conditions noted are these: Homo sapiens, 5637, 96 h. Type of test: functional, cell-based. The method in brief:
(§2)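 Compounds were held as 20 mM DMSO stocks at -20 °C and serially diluted in DMSO to working solutions of 20, 10, 5.0, 2.50, 1.25 and […]. Five of these were diluted 1000-fold into medium, with DMSO-only controls. Dividing cells had 96 h continuous exposure, then glutaraldehyde fixation and crystal violet staining. Dye was redissolved in 70% ethanol and read at OD 570 nm. IC50 came from linear regression of log dose–response curves.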

Test [3] is described as follows: Cytotoxicity against human LCLC-103H cells after 96 hrs by crystal violet staining. Type of test: functional, cell-based. The method in brief:
as §2

In test [4] the test system is DAN-G. Nature of the test: Cytotoxicity against human DAN-G cells after 96 hrs by crystal violet staining. Type of test: functional, cell-based. The gist of the method:
as §2

For test [5], the system named is RT-4. Kind of test: Cytotoxicity against human RT4 cells after 96 hrs by crystal violet staining. In kind it is functional, cell-based. The note with it: RT-4, 96 h. The gist of the method: as §2
The nature of test [6]: Growth inhibition of human LCLC-103H cells at 20 uM after 96 hrs by crystal violet staining. Type of test: functional. The conditions noted are these: read-out: GI. The gist of the method: as §1
The subject of test [7] is A-427. Kind of test: Cytotoxicity against human A427 cells after 96 hrs by crystal violet staining. Type of test: functional, cell-based. The conditions noted are these: A-427, 96 h. The gist of the method: as §2
Test [8] concerns MCF7. Kind of test: Cytotoxicity against human MCF7 cells after 96 hrs by crystal violet staining. Type of test: functional, cell-based. The note with it: MCF7, 96 h. The gist of the method:
as §2

Test [9] relates to RT-4. Kind of test: Growth inhibition of human RT4 cells at 20 uM after 96 hrs by crystal violet staining. Type of test: functional. The conditions noted are these: RT-4, 96 h, read-out: GI. The gist of the method: as §1
Test [10] concerns 5637. Kind of test: Growth inhibition of human 5637 cells at 20 uM after 96 hrs by crystal violet staining. The conditions noted are these: Homo sapiens, 5637, 96 h; read-out: GI. In kind it is functional. The method in brief: as §1
The subject of test [11] is MCF7. Nature of the test: Growth inhibition of human MCF7 cells at 20 uM after 96 hrs by crystal violet staining. In kind it is functional. The conditions noted are these: MCF7, 96 h, read-out: GI. The gist of the method: as §1
For test [12], the system named is A-427. Kind of test: Growth inhibition of human A427 cells at 20 uM after 96 hrs by crystal violet staining. In kind it is functional. The note with it: A-427, 96 h, read-out: GI. The method in brief: as §1

pIC50: −log10 of the molar value. Some results are limits rather than exact numbers.

With `Cc1c(C)n(Cc2ccccc2)c2nc(N(C)C)cc(N)c12`, the inhibition of growth at 20 µM (with DAN-G [1]; in test [6]) was less than 50% each time. The pIC50 in the test with 5637 [2] is 4.93; in test [3] it was less than 4.70; in the test with DAN-G [4], less than 4.70; in the test with RT-4 [5], 4.71; in the test on A-427 [7], 4.90; in the test with MCF7 [8] it was 4.88.

Turning to `C=CCn1c(-c2ccccc2)c(-c2ccccc2)c2c(N)cc(N(C)C)nc21`, the inhibition of growth at 20 µM (in the test with DAN-G [1]; in test [6]) was less than 50% throughout. Further, the pIC50 was 4.77 in the test with 5637 [2]; less than 4.70 in test [3]; less than 4.70 in the test with DAN-G [4]; 4.92 in the test on RT-4 [5]; 5.41 with A-427 [7]; 5.04 with MCF7 [8].

With `Cc1c(-c2ccccc2)sc2nc(N(C)C)cc(N)c12`, the pIC50 with 5637 [2] was 4.75; in test [3], less than 4.70; with DAN-G [4], 4.79; with RT-4 [5] it was 5.21; in the test on A-427 [7] it was 4.82; with MCF7 [8] it was 4.87. Besides, in [6], the inhibition of growth at 20 µM is less than 50%.

As to `Nc1cc(N2CCCC2)nc2sc(-c3ccccc3)c(-c3ccccc3)c12`, the pIC50 in the test with 5637 [2] is 5.09; in test [3], 5.01; with DAN-G [4], 5.09; in the test with RT-4 [5] it was less than 4.70; with A-427 [7] it was 5.06; in the test with MCF7 [8], 4.86. Besides, in the test with RT-4 [9], the inhibition of growth at 20 µM is less than 50%.

For `Cc1cc2c(N)cc(N(C)C)nc2nc1-c1ccccc1`, the pIC50 is 5.05 in the test with 5637 [2]; less than 4.70 in [3]; 4.74 with DAN-G [4]; 5.30 with RT-4 [5]; 4.93 in the test on A-427 [7]; 4.93 in the test with MCF7 [8]. Moreover, the inhibition of growth at 20 µM in test [6] was less than 50%.

Consider `CN(C)c1cc(N)c2c3ccccc3n(C)c2n1`, for which the inhibition of growth at 20 µM (in the test with DAN-G [1]; in the test with 5637 [10]; in test [6]; in the test on MCF7 [11]; in the test on A-427 [12]; in the test on RT-4 [9]) was less than 50% each time. For the same compound, the pIC50 (in the test on 5637 [2]; in [3]; with DAN-G [4]; in the test on RT-4 [5]; with A-427 [7]; in the test with MCF7 [8]) was less than 4.70 each time.

Take `COc1ccc(Cn2c3nc(N(C)C)cc(N)c3c3ccc4ccccc4c32)cc1`: the inhibition of growth at 20 µM (in the test on DAN-G [1]; in the test on 5637 [10]; in test [6]; in the test on MCF7 [11]; with A-427 [12]; in the test with RT-4 [9]) was less than 50% each time. Also, the negative logarithm of the IC50 (pIC50) (in the test on 5637 [2]; in [3]; with DAN-G [4]; with RT-4 [5]; in the test with A-427 [7]; in the test on MCF7 [8]) was less than 4.70 in each case.

Take `CN(C)c1cc(N)c2c(-c3ccccc3)c(-c3ccccc3)sc2n1`: the negative logarithm of the IC50 (pIC50) with 5637 [2] is 5.00; in [3], 4.97; with DAN-G [4], 4.82; with RT-4 [5], less than 4.70; in the test with A-427 [7], 4.95; in the test on MCF7 [8], 4.79. In addition, the inhibition of growth at 20 µM with RT-4 [9] was less than 50%.

For `Cc1nc2nc(N(C)C)cc(N)c2cc1-c1ccccc1`, the inhibition of growth at 20 µM (in the test with DAN-G [1]; with 5637 [10]; in test [6]; with MCF7 [11]; with RT-4 [9]) was less than 50% in each case. Moreover, the pIC50 (in the test on 5637 [2]; in test [3]; in the test on DAN-G [4]; in the test with RT-4 [5]; in the test with MCF7 [8]) was less than 4.70 in each case.

Consider `CN(C)c1cc(N)c2c(n1)[nH]c1c3ccccc3ccc12`, for which the pIC50 was 5.10 with 5637 [2]; 5.01 in test [3]; 5.01 in the test with DAN-G [4]; 5.18 in the test with RT-4 [5]; 5.18 with A-427 [7]; 5.12 in the test on MCF7 [8].

Turning to `CN(C)c1cc(N)c2c(n1)[nH]c1ccccc12`, the inhibition of growth at 20 µM (with DAN-G [1]; in the test on 5637 [10]; in [6]; in the test with MCF7 [11]; in the test with A-427 [12]; in the test on RT-4 [9]) was less than 50% each time. Further, the pIC50 (in the test on 5637 [2]; in [3]; with DAN-G [4]; in the test on RT-4 [5]; with A-427 [7]; in the test with MCF7 [8]) was less than 4.70 each time.

Consider `Nc1cc(N2CCCC2)nc2nc(-c3ccccc3)c(-c3ccccc3)cc12`, for which the pIC50 in the test on 5637 [2] was 5.56; in test [3] it was 4.90; in the test on DAN-G [4], 5.20; with RT-4 [5] it was 4.92; with A-427 [7], 5.36; in the test on MCF7 [8], 5.39.

For `Nc1cc(N2CCCC2)nc2oc(-c3ccccc3)c(-c3ccccc3)c12`, the inhibition of growth at 20 µM (in the test with DAN-G [1]; in [6]) was less than 50% in each case. In addition, the pIC50 is 4.74 in the test with 5637 [2]; less than 4.70 in test [3]; less than 4.70 in the test with DAN-G [4]; 4.75 with RT-4 [5]; 4.86 in the test with A-427 [7]; 4.83 in the test on MCF7 [8].

Regarding `CN(C)c1cc(N)c2c3ccc4ccccc4c3n(C)c2n1`, the inhibition of growth at 20 µM (in the test with DAN-G [1]; in the test with 5637 [10]; in [6]) was less than 50% in each case. Further, the pIC50 is less than 4.70 with 5637 [2]; less than 4.70 in test [3]; less than 4.70 in the test with DAN-G [4]; 4.89 in the test on RT-4 [5]; 4.84 in the test with A-427 [7]; 4.67 in the test with MCF7 [8].

On to `CN(C)c1cc(N)c2c(-c3ccccc3)c(-c3ccccc3)n(Cc3ccccc3)c2n1`, for which the inhibition of growth at 20 µM (in the test on DAN-G [1]; with 5637 [10]; in test [6]; in the test with MCF7 [11]; in the test with RT-4 [9]) was less than 50% throughout. For the same compound, the pIC50 (with 5637 [2]; in [3]; with DAN-G [4]; in the test on RT-4 [5]; in the test with MCF7 [8]) was less than 4.70 in each case.

For the compound `COc1ccc(Cn2c3ccccc3c3c(N)cc(N(C)C)nc32)cc1`, the inhibition of growth at 20 µM (in the test with DAN-G [1]; in the test with 5637 [10]; in test [6]; in the test on MCF7 [11]; in the test on A-427 [12]) was less than 50% throughout. Moreover, the pIC50 (in the test with 5637 [2]; in test [3]; in the test on DAN-G [4]; in the test with A-427 [7]; in the test on MCF7 [8]) was less than 4.70 throughout.

For `CN(C)c1cc(N)c2c3c(n(Cc4ccccc4)c2n1)CCCC3`, the inhibition of growth at 20 µM (in the test on DAN-G [1]; in test [6]) was less than 50% throughout. The pIC50 (in [3]; in the test on DAN-G [4]) was less than 4.70 in each case.

Consider `CCOC(OCC)n1c2ccccc2c2c(N)cc(N(C)C)nc21`, for which the inhibition of growth at 20 µM (with DAN-G [1]; in the test on 5637 [10]; in [6]; in the test on MCF7 [11]; with A-427 [12]; with RT-4 [9]) was less than 50% each time. The pIC50 (in the test with 5637 [2]; in test [3]; in the test with DAN-G [4]; with RT-4 [5]; in the test on A-427 [7]; with MCF7 [8]) was less than 4.70 in each case.

`CN(C)c1cc(N)c2ccc3ccccc3c2n1`: the pIC50 was 5.00 with 5637 [2]; 5.05 in test [3]; 4.99 in the test with DAN-G [4]; 5.11 in the test on RT-4 [5]; 5.09 with A-427 [7]; 5.21 in the test on MCF7 [8].

`CN(C)c1cc(N)c2c(-c3ccccc3)c(-c3ccccc3)oc2n1`: the inhibition of growth at 20 µM (in the test with DAN-G [1]; in test [6]; in the test on RT-4 [9]) was less than 50% throughout. For the same compound, the pIC50 with 5637 [2] is 4.83; in [3], less than 4.70; with DAN-G [4], less than 4.70; with RT-4 [5], less than 4.70; in the test with A-427 [7], 4.84; with MCF7 [8], 4.73.

`CN(C)c1cc(N)c2cc(-c3ccccc3)c(-c3ccccc3)nc2n1`: the pIC50 is 5.10 in the test with 5637 [2]; 4.86 in [3]; 4.94 with DAN-G [4]; 4.84 in the test with RT-4 [5]; 5.10 in the test on A-427 [7]; 5.11 in the test on MCF7 [8].

As for `Cc1c2ccncc2c(C)c2c1[nH]c1ccccc12` [ELLIPTECINE], the pIC50 in the test on 5637 [2] was 6.05; in test [3], 6.10; with RT-4 [5] it was 5.92; with A-427 [7], 6.05; in the test on MCF7 [8] it was 6.37.

What is called pIC50 is the IC50 on a negative log10 scale, so that one unit is a factor of ten. Higher therefore signals a small IC50.
